Measured values as given in ChEMBL document CHEMBL3259568 (Bioorg Med Chem, 2014).

Experiments:
Rattus norvegicus [1] = experiment: Ulcerogenic activity in albino rat stress model assessed as ulcer index at 10 mg/kg, po after 7 hrs; type: toxicity, organism-based; parameters: dose 10 mg/kg, route oral; settings: in vivo
How it was run: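 Albino rats of either sex (170–250 g), six per group, starved 48 h with water, dosed orally 10 mg/kg in sodium CMC; killed 7 h later. Stomach opened along greater curvature and everted; lesions counted in five size classes (pinpoint to >4 mm) to give ulcer index, reported as min–max range.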

Rattus norvegicus [2] = experiment: Acute antiinflammatory activity in albino rat assessed as inhibition of carrageenan-induced paw edema at 13.5 mg/kg, po administered 1 hr followed by carrageenan challenge measured at 2 hrs by plethysmometric analysis relative to control; type: functional
How it was run: (§1)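 Male albino rats (170–220 g), fasted ≥12 h with water, six per group. Oral dosing in 0.5% sodium CMC (control 1 ml vehicle), then 1 h later subplantar 0.05 ml of 1% carrageenan into left hind footpad. […] Mean ± SEM, ANOVA/Dunnett.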

Rattus norvegicus [3] = experiment: Acute antiinflammatory activity in albino rat assessed as inhibition of carrageenan-induced paw edema at 13.5 mg/kg, po administered 1 hr followed by carrageenan challenge measured at 4 hrs by plethysmometric analysis relative to control; type: functional; how it was run: as §1
Mus musculus [4] = experiment: Analgesic activity in albino mouse assessed as protection against glacial acetic acid-induced writhing at 19.5 mg/kg, po administered 0.5 hrs followed by glacial acetic acid challenge measured for 15 mins relative to control; type: functional
How it was run: (§2)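 Mice (20–25 g) pre-screened 24 h earlier with i.p. 10 ml/kg 0.6% glacial acetic acid; only responders used. Oral dosing as suspension in 0.5% sodium CMC 30 min before acetic acid challenge. Writhing episodes counted for 15 min; group means versus vehicle control; ANOVA with Dunnett test.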

Mus musculus [5] = experiment: Acute toxicity in albino mouse assessed as effect on general behavioral profile at 2000 mg/kg, po measured for 3 hrs; type: organism-based; parameters: dose 2000 mg/kg, route oral; settings: in vivo
How it was run: (§3)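 OECD guideline test. Albino mice of either sex, 20–25 g, six per group, fasted 24 h with water ad libitum. Compounds suspended in 0.5% aqueous sodium CMC and given orally in increasing doses of 10, 20, 100, 200, 1000 and 2000 mg/kg b.w. Animals watched continuously for 3 h for general behavioural, neurological and autonomic profiles, then every 30 min for 3 h, then up to 24 h or until death.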

Rattus norvegicus [6] = experiment: Acute antiinflammatory activity in albino rat assessed as inhibition of carrageenan-induced paw edema at 10 mg/kg, po administered 1 hr followed by carrageenan challenge measured at 2 hrs by plethysmometric analysis relative to control; type: functional; how it was run: as §1
Mus musculus [7] = experiment: Acute toxicity in albino mouse assessed as mortality at 2000 mg/kg, po measured continuously for 3 hrs followed by every 30 mins for next 3 hrs up to 24 hrs; type: organism-based; parameters: dose 2000 mg/kg, route oral; settings: in vivo; how it was run: as §3
Mus musculus [8] = experiment: Acute toxicity in albino mouse assessed as effect on autonomic profile at 2000 mg/kg, po measured for 3 hrs; type: organism-based; parameters: dose 2000 mg/kg, route oral; settings: in vivo; how it was run: as §3
Mus musculus [9] = experiment: Acute toxicity in albino mouse assessed as effect on neurological profile at 2000 mg/kg, po measured for 3 hrs; type: organism-based; parameters: dose 2000 mg/kg, route oral; settings: in vivo; how it was run: as §3
Rattus norvegicus [10] = experiment: Acute antiinflammatory activity in albino rat assessed as inhibition of carrageenan-induced paw edema at 10 mg/kg, po administered 1 hr followed by carrageenan challenge measured at 4 hrs by plethysmometric analysis relative to control; type: functional; how it was run: as §1
Rattus norvegicus [11] = experiment: Antipyretic activity in albino rat assessed as decrease in yeast-induced pyrexia by measuring temperature index at 10 mg/kg, po measured over 5 hrs by telethermometer (reference value: 1.04 degC); type: functional
How it was run: (§4)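 Male albino rats (170–230 g) given s.c. 2.5 ml 20% aqueous baker's yeast; rectal temperature by telethermometer before and at 18 h (taken as 0 h). Rats with 1–2 °C rise, six per group, dosed orally 30 min later (control 1 ml 0.5% sodium CMC). Temperature recorded hourly to 5 h; temperature index = sum of mean changes from 0 h.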

Mus musculus [12] = experiment: Analgesic activity in albino mouse assessed as protection against glacial acetic acid-induced writhing at 10 mg/kg, po administered 0.5 hrs followed by glacial acetic acid challenge measured for 15 mins relative to control; type: functional; how it was run: as §2
[13] = molecular target: T1, Prostaglandin G/H synthase 1 (Ovis aries, UniProt P05979); experiment: Inhibition of ovine COX1 peroxidase activity assessed as reduction of PGG2 to PGH2 by measuring oxidized TMPD level by colorimetric assay
T1 sequence (P05979 whole entry): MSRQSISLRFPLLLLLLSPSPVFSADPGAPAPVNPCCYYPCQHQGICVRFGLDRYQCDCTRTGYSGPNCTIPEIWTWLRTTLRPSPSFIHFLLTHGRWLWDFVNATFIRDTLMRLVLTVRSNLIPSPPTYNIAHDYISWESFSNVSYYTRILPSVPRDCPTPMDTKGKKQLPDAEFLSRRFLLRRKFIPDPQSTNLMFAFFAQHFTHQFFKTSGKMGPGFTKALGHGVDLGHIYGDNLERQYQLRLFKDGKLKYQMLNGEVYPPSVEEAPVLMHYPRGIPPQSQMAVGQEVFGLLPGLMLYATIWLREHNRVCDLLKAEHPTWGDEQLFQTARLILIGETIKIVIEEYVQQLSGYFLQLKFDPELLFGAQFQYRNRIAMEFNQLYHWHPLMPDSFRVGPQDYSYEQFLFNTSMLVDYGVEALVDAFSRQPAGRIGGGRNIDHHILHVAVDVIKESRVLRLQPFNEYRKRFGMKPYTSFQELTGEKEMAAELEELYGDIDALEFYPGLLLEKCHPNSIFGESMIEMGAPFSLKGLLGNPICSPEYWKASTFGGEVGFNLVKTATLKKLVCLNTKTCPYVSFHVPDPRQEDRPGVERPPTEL

Rattus norvegicus [14] = experiment: Antipyretic activity in albino rat assessed as yeast-induced pyrexia at 10 mg/kg, po measured at 4 hrs by telethermometer (reference value: 38 degC); type: functional; how it was run: as §4
[15] = molecular target: T2, Prostaglandin G/H synthase 1 (Ovis aries) (UniProt P05979); experiment: Inhibition of ovine COX1 peroxidase activity assessed as reduction of PGG2 to PGH2 by measuring oxidized TMPD level at 10 ug/ml by colorimetric assay relative to control
T2 sequence (whole entry): T1 sequence (P05979 whole entry)

Rattus norvegicus [16] = experiment: Antipyretic activity in albino rat assessed as yeast-induced pyrexia at 10 mg/kg, po measured at 1 hr by telethermometer (reference value: 38.26 degC); type: functional; how it was run: as §4
Rattus norvegicus [17] = experiment: Antipyretic activity in albino rat assessed as yeast-induced pyrexia at 10 mg/kg, po measured at 3 hrs by telethermometer (reference value: 38.11 degC); type: functional; how it was run: as §4
Rattus norvegicus [18] = experiment: Antipyretic activity in albino rat assessed as yeast-induced pyrexia at 10 mg/kg, po measured at 2 hrs by telethermometer (reference value: 38.20 degC); type: functional; how it was run: as §4
Rattus norvegicus [19] = experiment: Antipyretic activity in albino rat assessed as yeast-induced pyrexia at 10 mg/kg, po measured at 5 hrs by telethermometer (reference value: 37.89 degC); type: functional; how it was run: as §4

Row | SMILES | UI (Rattus norvegicus [1]) | inhibition in vivo at 13.5 mg/kg (Rattus norvegicus [2]) [%] | inhibition in vivo at 13.5 mg/kg (Rattus norvegicus [3]) [%] | Activity (Mus musculus [4]) [%] | Activity (Mus musculus [5]) | inhibition in vivo at 10 mg/kg (Rattus norvegicus [6]) [%] | Activity (Mus musculus [7]) | Activity (Mus musculus [8]) | Activity (Mus musculus [9]) | inhibition in vivo at 10 mg/kg (Rattus norvegicus [10]) [%] | T (Rattus norvegicus [11]) [°C] | Activity (Mus musculus [12]) [%] | IC50 [13] [µM] | T (Rattus norvegicus [14]) [°C] | inhibition [15] [%] | T (Rattus norvegicus [16]) [°C] | T (Rattus norvegicus [17]) [°C] | T (Rattus norvegicus [18]) [°C] | T (Rattus norvegicus [19]) [°C]
1 | CC(C(=O)O)c1ccc(-c2ccccc2)c(F)c1 (centres undefined) [FLURBIPROFEN] | 5.9 |  |  |  |  |  |  |  |  |  |  |  |  |  |  |  |  |  | 
2 | O=C(O)Cc1ccccc1Nc1c(Cl)cccc1Cl [DICLOFENAC] | 5.5 | 65.5 | 66.2 | 79.3 |  |  |  |  |  |  |  |  |  |  |  |  |  |  | 
3 | CN(Cn1nc(Cc2ccccc2Nc2c(Cl)cccc2Cl)oc1=S)c1ccccc1 |  |  |  |  | Non-toxic | 41.8 | Non-toxic | Non-toxic | Non-toxic | 41 |  |  |  |  |  |  |  |  | 
4 | CN1CCN(Cn2nc(Cc3ccccc3Nc3c(Cl)cccc3Cl)oc2=S)CC1 | 2.3 |  |  |  | Non-toxic | 65.1 | Non-toxic | Non-toxic | Non-toxic | 64.5 | 2.81 | 77.6 | > 50 | 37.44 | 35.2 | 37.72 | 37.8 | 37.94 | 37.2
5 | CC1CCCCN1Cn1nc(Cc2ccccc2Nc2c(Cl)cccc2Cl)oc1=S (centres undefined) |  |  |  |  | Non-toxic | 39.4 | Non-toxic | Non-toxic | Non-toxic | 36.6 |  |  |  |  |  |  |  |  | 
6 | S=c1oc(Cc2ccccc2Nc2c(Cl)cccc2Cl)nn1CN1CCOCC1 | 2.6 |  |  |  | Non-toxic | 64.3 | Non-toxic | Non-toxic | Non-toxic | 63.8 | 3.91 | 77 | > 50 | 37.06 | 34.1 | 37.7 | 37.13 | 37.55 | 37.15
7 | S=c1oc(Cc2ccccc2Nc2c(Cl)cccc2Cl)nn1CNC1CCCCC1 | 3.6 |  |  |  | Non-toxic | 65.9 | Non-toxic | Non-toxic | Non-toxic | 67.5 | 4.38 | 77.6 | > 50 | 37.79 | 19.6 | 37.98 | 37.03 | 37.69 | 36.78
8 | S=c1oc(Cc2ccccc2Nc2c(Cl)cccc2Cl)nn1CN1CCCCC1 |  |  |  |  | Non-toxic | 48.3 | Non-toxic | Non-toxic | Non-toxic | 45.9 |  | 74.1 | > 50 |  | 30.9 |  |  |  | 
